Source: PubChem (Sanford-Burnham Center for Chemical Genomics)
A selection: hits, their analogues and other compounds. The true share with any hit is near 1.3%.
G6PDH CS: L. mesenteroides G6PDH inhibitors, counter-screen for G6PDH-coupled screening assays, biochemical, Leuconostoc mesenteroides enzyme; Purified L. mesenteroides G6PDH, diaphorase/resazurin coupled fluorescence, 45 min; inhibition, % at 5 µM; 200,000 tested, 0.12% active; in the data active = inhibition above about 50%
Diaph inh CS: diaphorase inhibitors and chemical oxidizers, primary screen, counter-screen for diaphorase-coupled primary assays, biochemical, uHTS, resorufin fluorescence; diaphorase resazurin-to-resorufin fluorescence, NADH, 16 min; bacterial (C. kluyveri) enzyme, not human; inhibition, % at 20 µM; AID 1217, 2008; 190,000 tested, 0.69% active;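 active = primary screen inhibition at 20 µM above a set limit, cut at about 50% in these data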;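 note: plate controls were DMSO with full reaction for no effect and wells lacking NADH for full effect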
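controls = No-NADH positive control and DMSO neutral control | system = Clostridium kluyveri diaphorase enzyme | timing = reaction incubation of 16 min at room temperature | signal = resorufin fluorescence 544/590 nm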
Diaph act CS: compounds boosting diaphorase resazurin reduction – biochemical, uHTS, resorufin fluorescence, counter-screen for diaphorase-coupled primary assays, primary screen; Diaphorase/resazurin coupled assay, 16 min; active compounds read high; 1 = vehicle wells, 0 = NADH-free wells; activation factor at 20 µM; 190,000 tested, 0.005% active;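 active = diaphorase activity raised at least twofold by the compound at 20 µM; inactive = activation factor below 2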
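Material: bacterial diaphorase enzyme (C. kluyveri); amount: enzyme 0.07 U/mL final; reagent: NADH substrate 0.114 mM plus resazurin dye 0.1 mM, final; doses: single compound dose of 20 µM, 1% DMSO final; timing: 16 min enzyme reaction, ambient temperature; measured by: fluorescence of resorufin, 544 nm excitation, 590 nm emission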
HKDC1 inhibitor: HKDC1 hexokinase inhibitors, primary screen, biochemical, fluorescence, uHTS | inhibition, % at 20 µM | 340,000 tested, 0.16% active | Q2TB90 | recombinant HKDC1, G6PDH/diaphorase resazurin coupled fluorescence | AID 493160, 2011;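 active = inhibition above about 35% when tested at 20 µM, limit read from the data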;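 note: plate controls were DMSO wells with enzyme for no effect and DMSO wells lacking enzyme for full effect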
Target sequence (Q2TB90 whole entry, looked up): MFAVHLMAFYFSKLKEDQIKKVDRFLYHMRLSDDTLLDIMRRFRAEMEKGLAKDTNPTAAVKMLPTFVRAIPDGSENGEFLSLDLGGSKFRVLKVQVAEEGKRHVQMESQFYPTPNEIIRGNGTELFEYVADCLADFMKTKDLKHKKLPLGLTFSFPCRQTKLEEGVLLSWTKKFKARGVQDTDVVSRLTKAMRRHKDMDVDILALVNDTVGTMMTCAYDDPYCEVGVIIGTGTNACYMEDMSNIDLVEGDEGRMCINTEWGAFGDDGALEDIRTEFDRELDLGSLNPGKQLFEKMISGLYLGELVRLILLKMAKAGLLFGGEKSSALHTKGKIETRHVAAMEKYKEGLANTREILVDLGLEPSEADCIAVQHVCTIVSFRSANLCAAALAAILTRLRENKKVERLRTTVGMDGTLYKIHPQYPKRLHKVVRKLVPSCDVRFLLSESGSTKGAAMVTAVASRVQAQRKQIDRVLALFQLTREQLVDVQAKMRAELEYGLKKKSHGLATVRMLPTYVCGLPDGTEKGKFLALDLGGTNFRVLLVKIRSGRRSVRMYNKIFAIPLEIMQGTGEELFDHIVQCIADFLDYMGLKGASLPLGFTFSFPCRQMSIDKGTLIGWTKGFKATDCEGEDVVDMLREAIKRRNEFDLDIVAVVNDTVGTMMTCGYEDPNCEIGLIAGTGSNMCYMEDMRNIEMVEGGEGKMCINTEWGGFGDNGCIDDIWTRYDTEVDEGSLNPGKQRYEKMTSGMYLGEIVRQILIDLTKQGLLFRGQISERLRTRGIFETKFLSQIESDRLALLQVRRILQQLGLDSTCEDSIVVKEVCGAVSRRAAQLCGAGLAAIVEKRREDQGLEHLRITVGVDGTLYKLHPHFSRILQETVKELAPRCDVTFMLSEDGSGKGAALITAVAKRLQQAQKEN
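Assay system – recombinant HKDC1 (HK5) hexokinase enzyme, produced in-house · Input – HKDC1 at 5 µg/mL · Reagent – glucose plus 1 mM ATP as hexokinase substrates · Timing – 90 min reaction incubation at room temperature, dark · Measured by – G6PDH/diaphorase-coupled fluorescence, 1 mM NADP, 100 µM resazurin, 525/613 nm · Benchmarks – DMSO-enzyme wells negative, buffer-substituted wells positive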
PfG6PD inh: PfG6PD enzyme inhibitors, primary screen, biochemical, fluorescence intensity, uHTS; AID 504690, 2011; 350,000 tested, 0.78% active; PfGluPho enzyme, NADPH resazurin-diaphorase fluorescence; inhibition, % at 20 µM;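 active = inhibition reaching at least a set limit at 20 µM in the primary screen, cut at about 59% in these data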;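 note: 0% = DMSO wells with substrate and 100% = DMSO wells lacking glucose-6-phosphate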
HKDC1 act conf2: HKDC1 hexokinase activators, confirmation, biochemical, single concentration. 740 tested, 14% active. AID 504708, 2011. recombinant HKDC1, G6PDH/diaphorase resazurin fluorescence; active compounds read low. inhibition, % at 20 µM. shares compounds with HKDC1 inhibitor;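 active = inhibition at or below a set negative limit, negative inhibition meaning the enzyme was activated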
An asterisk follows results filed as active; / = not tested or not shown.

SMILES	G6PDH CS	Diaph inh CS	Diaph act CS	HKDC1 inhibitor	PfG6PD inh	HKDC1 act conf2
CC1C/C(=C/c2ccncc2)C(=O)/C(=C/c2ccncc2)C1 (stereo not drawn)	1	7	0.9	43*	9	-5
CCN(CC(=O)Nc1c(F)cccc1F)C(=O)CCCSc1nc2ccccc2[nH]1	/	/	/	/	0	/
O=C(O)c1cccc(-n2cccc2/C=C2/NC(=O)N(c3ccc(Cl)cc3)C2=O)c1	6	62*	0.4	61*	18	37
COC1=CC(=O)C(C2CC(=O)c3c(O)cc(O)cc3O2)=CC1=O (stereo not drawn)	/	/	/	60*	124*	40
COc1cccc(-n2c(N)c(C(=O)Nc3c(C)n(C)n(-c4ccccc4)c3=O)c3nc4ccccc4nc32)c1	/	/	/	36*	31	28
COc1ccc(N=Nc2ccc(N)nc2N)cc1	/	/	/	0	22	/
CCC(C(=O)O)n1c2ccccc2c2cn[nH]c(=O)c21 (stereo not drawn)	/	/	/	-7	-10	/
Cc1ccc(C)c(-n2nnnc2Sc2nnnn2-c2ccccc2)c1	/	/	/	47*	-5	39
COc1cccc(C(=O)Nc2cccc(-c3ccc(N4CCOCC4)nn3)c2)c1OC	/	/	/	-3	-1	/
COc1ccc(N=C2NN=C(c3ccc4c(c3)OCCO4)CS2)cc1	5	12	0.9	-84	33	-33*
CC(C)(C)c1ccc(-c2csc(NNC3=NCCCCC3)n2)cc1	8	10	0.9	-61	24	-39*
Cc1cc(Br)c(OCc2ccc(C(=O)N/N=C3\CC4CC=CC34)cc2)c(Br)c1 (stereo not drawn)	10	14	0.9	-3	1	/
COc1ccc(C2=CC3=C(Br)C(=O)C(C)(OC(=O)c4ccco4)C(=O)C3=CO2)cc1 (stereo not drawn)	/	/	/	42*	10	-7
O=C1C(C2=C(O)c3ccccc3C2=O)=Nc2ccccc21	56*	10	0.9	-242	17	-162*
COc1cc2c(cc1OC)-c1cc(NCc3ccccn3)nc(=O)n1CC2	-3	9	0.9	59*	17	54
O=C(CNC(=O)c1cccs1)N/N=C/c1ccc(O)cc1O	-10	13	0.9	-46	-28	-26
Cc1ccc2c(c1)C1C=CCC1C(C(=O)NCCCN1CCOCC1)N2 (stereo not drawn)	/	/	/	3	2	/
CSc1nccc(NC(=O)c2cccc(Br)c2)n1	/	/	/	-1	4	/
C=CCOc1ccc(CNc2ccc3[nH]c(=O)[nH]c3c2)cc1	18	/	/	6	42	/
Oc1c(Br)cc(Br)cc1/C=N/c1nc2c(s1)CCCC2	/	/	/	37*	80*	-2
O=c1oc2cc(Oc3c([N+](=O)[O-])cc(C(F)(F)F)cc3[N+](=O)[O-])ccc2c2c1CCCC2	4	19	0.8	40*	14	3
Cc1ccccc1OCCCN1C(=O)C(=O)c2cccc(C)c21	-4	15	0.8	37*	36	-6
O=C1NN(c2cccc(Br)c2)C(=O)/C1=C/c1ccc(-c2cc([N+](=O)[O-])ccc2O)o1	/	/	/	62*	6	-13
CC(C)c1nc2oc3c(NCCO)ncnc3c2c2c1COC(C)(C)C2	/	/	/	46*	56	66
O=C1COc2ccc(C(=O)COC(=O)c3ccccc3F)cc2N1	/	/	/	-2	1	/
SMILES	G6PDH CS	Diaph inh CS	Diaph act CS	HKDC1 inhibitor	PfG6PD inh	HKDC1 act conf2
Oc1ccc2ccccc2c1C=NC1CCCCC1	30	52*	0.5	35*	24	-8
CN1CCN(C(=S)NC(=O)c2ccc(Br)cc2)CC1	/	/	/	0	-4	/
CS(=O)(=O)c1ccc(C(=O)OCC(=O)NC(=O)Cc2ccccc2)cc1	/	/	/	35	0	-19
COP(=O)(OC)c1ccc(NCc2cc(O)ccc2O)cc1	/	/	/	43*	49	53
Cc1ccc(C(=O)OCc2nc3ccsc3c(=O)[nH]2)o1	/	/	/	-7	-5	/
COc1ccc2c(c1)/C(=C\c1cccc(/C=C3/C(=O)Nc4ccc(OC)cc43)n1)C(=O)N2	/	/	/	37*	22	24
CCSc1nnc(Nc2ccccc2)s1	3	30	0.7	-5	-5	/
N#Cc1c(NCCN)nc(NCc2ccccc2)c2c1CCN(Cc1ccccc1)C2	8	-9	1.1	0	6	/
O=C1C(N2CCOCC2)=C(n2nnc3ccccc32)C(=O)c2ccccc21	61*	25	0.7	43*	56	55
COc1ccccc1/C=C\C(=O)NCC(=O)N/N=C/c1ccc(O)cc1O	/	/	/	-41	-30	-32
Cc1cc2[nH]c3c(c[n+](C)c4ccccc34)c2cc1C	10	-45	1.5	-1	55	/
Cc1cc2cc(CCNC(=O)c3ccc(S(=O)(=O)N4CCOCC4)cc3)c(=O)[nH]c2cc1C	3	58*	0.4	41*	32	45
CCC(=O)N(C1=C(NC)C(=O)c2ccccc2C1=O)C(C)C	41	22	0.8	6	-22	/
NC(=O)COC(=O)c1ccc2noc(-c3ccccc3)c2c1	/	/	/	2	-16	/
Cc1nc2cc(NC(=O)N3CCN(c4ccccn4)CC3)ccc2o1	4	8	0.9	-3	35	/
CC(C)C[C@H](NC(=O)C1CCN(S(=O)(=O)c2ccccc2)CC1)C(=O)NCc1ccncc1	/	/	/	-4	2	/
